Data as given in ChEMBL document CHEMBL4513216, “Probing the Open Global Health Chemical Diversity Library for Multistage-Active Starting Points for Next-Generation Antimalarials” (ACS Infect Dis, 2020).

Assay: Toxicity liver stage against HepG2, at 10uM
Assay type: cell-based
Design: test concentration 10 uM, cell line HepG2-A16-CD81EGFP
Details: human, HepG2-A16-CD81EGFP cells; read-out: INHIBITION
Outline: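 Uninfected HepG2-A16-CD81EGFP cells, 3 × 10^3 per well, 1536-well, plated on prespotted compound at 10 μM final, parasite-free screening media added to match infected plates; puromycin 10 μM positive, DMSO 0.5% negative; run in parallel with 48 h PbLuc assay at 37 °C, 5% CO2; viability by CellTiter-Glo luminescence, normalized to controls.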

| Structure (SMILES) | cytotoxicity at 10 µM |
| --- | --- |
| C[C@@H]1CN(C(=O)c2cccn2C)C[C@]12CCN(c1ccsc1)C2=O | -83.8% |
| CN(CC(O)C1CC1)C(=O)Nc1ccc(F)c(-n2cccc2)c1 (stereo not drawn) | 2.2% |
| Cc1[nH]c2ccc(C(=O)N3C[C@@H](O)[C@H](N4CCOCC4)C3)cc2c1C | -21.3% |
| CN1CCN(CCCNCc2cc(O)c3cc(F)ccc3n2)CC1 | -45.4% |
| Cc1cc(C)n(CCCN(CCN2CCOCC2)Cc2ccco2)n1 | 8.97% |
| CC(C)c1n[nH]c(C2CN(C(=O)c3cc(Cl)c[nH]3)CCO2)n1 (stereo not drawn) | -5.64% |
| O=C(CN1CCN(C(=O)c2sccc2C2CC2)CC1)NC1CC1 | -3.75% |
| O=C(Nc1nncs1)N(Cc1cccc(O)c1)C1CC1 | 4.14% |
| CC(C)c1nn(C)c(N2CCOCC2)c1CNC(C)c1ccccn1 (stereo not drawn) | -6.56% |
| Cc1n[nH]c(C)c1C1CCCN1C(=O)NCC(=O)Nc1ccccc1 (stereo not drawn) | 4.23% |
| Cc1nc(C)n(CC2CN(CCOc3cccc(F)c3)CCO2)n1 (stereo not drawn) | -12.7% |
| CCC(=O)N1CC[C@@H]2[C@H](CC1)N(Cc1cccc(C)n1)CCS2(=O)=O | -1.31% |
| O=C(c1ccc(Cl)c(Cl)c1)N1CCCCC1C1OCCO1 (stereo not drawn) | 9.25% |
| CC(C)c1noc(C[S+]([O-])CC(=O)Nc2ccc(F)c(F)c2)n1 (stereo not drawn) | -8.82% |
| O=C(C1CCOCC1)N1CCO[C@H]2[C@@H](OCC3CC3)CC[C@@H]21 | -6.22% |
| CC(C)c1noc(C2CCN(S(=O)(=O)c3cccs3)CC2)n1 | 1.47% |
| Cc1nc(O)cc(C2CCN(C(=O)CN(C)c3ccccc3)CC2)n1 | 8.92% |
| Cn1cc(NC(=O)Nc2ccccn2)cc(Cl)c1=O | -7.82% |
| Cc1nn(C)c(C)c1CCC(=O)N(C)Cc1ccc(C#N)cc1 | -2.45% |
| Cc1nc(N2CCCCC2)ncc1-c1cc(=O)[nH]c(N2CCCC2)n1 | 1% |
| CNc1cc(C)nc(-c2cc(NCCO)nc3[nH]ccc23)n1 | 5.85% |
| CN(C)c1nccnc1C1CCCN(c2cnccn2)C1 (stereo not drawn) | -4.92% |

| Structure (SMILES) | cytotoxicity at 10 µM |
| --- | --- |
| CCn1cc(NC(=O)NCc2ccc3c(c2)OCO3)cn1 | -1.1% |
| Cc1nnc(N2CCCC3(CN(Cc4nccn4C)CCO3)C2)o1 (stereo not drawn) | -6.83% |
| C=Cc1cccc(CN2C[C@@H]3CC[C@H]2CN(Cc2c(C)noc2C)C3)c1 | -6.58% |
| Fc1ccc(C2CCCCN2Cc2cc(-c3ccccn3)no2)cc1 (stereo not drawn) | -3.88% |
| CCn1ncc(CN2CCCC(n3c(=O)oc4ccccc43)C2)c1C (stereo not drawn) | 1.83% |
| Cc1nn(C)c(C)c1CC(=O)N1CCC(N(C)c2cccnn2)CC1 | -3.33% |
| CC(c1nc(C(C)(C)C)no1)S(=O)(=O)CC(=O)N1CCCC1 (stereo not drawn) | -2.21% |
| CO[C@H]1CC[C@H]2[C@H]1OCCN2Cc1ccc(F)c(F)c1 | 22.3% |
| O=C(CN1C(=O)CCC1=O)N1CCOC2(CCOCC2)C1 | 4.1% |
| Clc1ccccc1-c1nc(CNC2CCc3ncnn3C2)cs1 (stereo not drawn) | -4.28% |
| Cc1ocnc1C(=O)N1CCN(C(=O)CC(C)C)[C@@H]2CS(=O)(=O)C[C@@H]21 | 12.2% |
| Cc1cc2ccccc2n1CCC(=O)N1CCN(C)CC1C(N)=O (stereo not drawn) | -1.04% |
| Clc1ccc(C(CNCc2ccncc2)n2cccn2)cc1 (stereo not drawn) | 6.73% |
| O=C(Cc1ccon1)N1CCN(c2ccc(F)cc2Cl)CC1 | 1.02% |
| CC(=O)N1CC2C[C@]2(NC(=O)c2ccco2)C1 (stereo partly drawn) | -2.36% |
| Cn1cccc1C(=O)N1CCC2(CC1)c1nc[nH]c1CCN2S(C)(=O)=O | -0.359% |
| CCC(=O)NS(=O)(=O)c1cccnc1Nc1cccc(Cl)c1Cl | 0.0207% |
| Cc1nonc1OCCNC(=O)COc1ccc(F)cc1F | -1.17% |
| c1coc(CN2CCO[C@H]3[C@H](OCC4CCCC4)CC[C@@H]32)c1 | 19.7% |
| CN(Cc1ccccc1)C(=O)c1nc(S(C)(=O)=O)n2ccccc12 | -7.36% |
| CCc1nc(CN2CCCN(C(=O)CC(C)OC)CC2)cs1 (stereo not drawn) | -24.7% |
| Cn1c(-c2ccc(F)cc2)cn2cc(C(=O)N3CCC(N)C3)nc2c1=O (stereo not drawn) | 4.43% |

| Structure (SMILES) | cytotoxicity at 10 µM |
| --- | --- |
| CC(C)N(CCNc1nc(C2CCCC2)nc2c1cnn2C)C(C)C | 5.29% |
| COC(=O)CCC(=O)N1CCc2[nH]nc(-c3ccc4c(c3)OCO4)c2C1 | -8.28% |
| CN(CCc1ccccc1)Cc1cnc(C2(C)CCCCO2)nc1 (stereo not drawn) | 1.99% |
| O=C(c1ccc(Cl)cc1F)N1CCC(Cn2cc(CO)nn2)CC1 | -1.36% |
| O=S(=O)(c1cccs1)N1CCN2C[C@H](OCC3CC3)C[C@H]2C1 | 11.9% |
| Cc1nc(CNC(=O)c2cc(COc3ccccc3)[nH]n2)n[nH]1 | 8.52% |
| COCC(=O)N1CCN(C(=O)c2scnc2C)CC1 | -9.75% |
| COc1ccccc1CN1C(=O)O[C@@H]2CN(C(C)C)C[C@@H]21 | 3.99% |
| Cc1ccc(C)c(S(=O)(=O)CCN2CCc3c(ncn3C)C2)c1 | -12.5% |
| Cc1cc(C(F)(F)F)nn1C(C)C(=O)NN1CCN(C)CC1 (stereo not drawn) | 20.4% |
| NCc1ccc(Oc2ccc(F)c(F)c2)cc1C(F)(F)F | -0.587% |
| CC(=O)NCC1CN(c2ccc3c(Cl)ccnc3c2F)CCO1 (stereo not drawn) | 5.29% |
| O=C(CC1CCN(c2cccnn2)CC1)NC1CCOCC1 | 0.671% |
| Cc1cc(CN2CCN(C(=O)NC(C)c3cccnc3)CC2)on1 (stereo not drawn) | -7.93% |
| CCCc1cc(NC(=O)c2cc(N3CCNC3=O)c(F)cc2F)n[nH]1 | 12.3% |
| Cc1nn(C)c(C)c1NC(=O)CN1CCOC(CN(C)C)C1 (stereo not drawn) | -8.72% |
| COC(=O)CCNC(=O)c1nnn(-c2ccc(C)cc2)c1C1CC1 | -0.121% |
| CCOc1ccc(CN2CCC3(CC2)CNC(=O)C3)cn1 | 0.987% |
| COC(=O)c1ccc(N2CCN(C(=O)C(C)C)C(C)C2)cc1 (stereo not drawn) | -10.4% |
| CCOC(=O)NCCNC(=O)c1cc2ccccc2nc1N1CCCC1 | -7.74% |
| Cc1ccc(OCC(=O)NS(=O)(=O)c2cccnc2)cc1C | 4.36% |
| COCc1nnc(NC(=O)c2cn(C(C)C)c3ccc(OC)cc23)s1 | -5.86% |

| Structure (SMILES) | cytotoxicity at 10 µM |
| --- | --- |
| Cn1cc(S(=O)(=O)NCc2ccsc2)cn1 | 0.978% |
| COc1cccc(C2CC(=O)Nc3nc(N4CCOCC4)sc32)c1OC (stereo not drawn) | -3.26% |
| CC(C)N(CC(N)=O)CC(=O)N(C1=CCCCC1)C1CC1 | -0.429% |
| Cc1n[nH]cc1CNC(C)c1cccc(N2CCCC2=O)c1 (stereo not drawn) | 6.05% |
| O=C1COC2(CCN(Cc3ccoc3)CC2)CN1CCn1cccn1 | 6.95% |
| Cc1ccc(C(=O)NCC(c2cnn(C)c2)N(C)C)c(O)c1 (stereo not drawn) | -7.93% |
| Cc1ccccc1CS(=O)(=O)CC(=O)NC1CCCCNC1=O (stereo not drawn) | -7.23% |
| O=C(NCC1(N2CCOCC2)CCSC1)Nc1cn[nH]c1 (stereo not drawn) | 9.37% |
| CS(=O)(=O)NCC1CCCN(Cc2ccccc2F)C1 (stereo not drawn) | -3.65% |
| CN(C)[C@@H]1CN(Cc2cccnc2)C[C@H]1c1cn(C)c2ccccc12 | 1.44% |
| CC(C)CC(=O)N1CCC2(CC1)[C@@H]1CN(C(=O)N(C)C)C[C@@H]1C(=O)N2C | 4.85% |
| O=C(O)[C@@H]1CN(Cc2c[nH]c(CC3CCCC3)n2)C[C@H]1c1ccncc1 | 1.08% |
| CCCN1CCCn2nc(CNC(=O)CC(C)n3ccnc3C)cc2C1 (stereo not drawn) | -9.4% |
| CCCn1nc2c(cc1=O)CN(CCS(C)(=O)=O)CC2 | -8.87% |
| CC(=O)c1cc(C(=O)N2CCC(CC(C)C)C2)c(=O)[nH]c1C (stereo not drawn) | 4.4% |
| c1cnc2c(-c3nccn3C[C@@H]3CCCN4CCCC[C@H]34)cccc2c1 | 1.83% |
| CCCc1noc(CN2CCN(CCC(C)C)CC2)n1 | -1.48% |
| CN1CCC(Cc2cc(Nc3ccccn3)ncn2)CC1 | -23.4% |
| Cn1cc(C(C)(O)CNc2ccc(Cl)c(C#N)n2)cn1 (stereo not drawn) | 3.97% |
| CSc1ccc(OC(C)C(=O)Nc2cc(C)n[nH]2)cc1 (stereo not drawn) | 8.64% |
| CC(=O)N1CCO[C@@H]2CN(C(=O)NCc3ccccc3)CC[C@@H]2C1 | -97.7% |
| O=C1NCC2(CCCN(C(=O)Nc3cccc(-c4cscn4)c3)CC2)O1 (stereo not drawn) | -4.54% |

| Structure (SMILES) | cytotoxicity at 10 µM |
| --- | --- |
| CS(=O)(=O)NC1CCN(Cc2coc(-c3ccc(Cl)cc3)n2)CC1 | -41.9% |
| O=C(NCC1CCOC1)c1cc(-c2cccc(Cl)c2)[nH]n1 (stereo not drawn) | -1.74% |
| Nc1nc(C2CCN(C(=O)c3cscn3)CC2)cs1 | 3.32% |
| O=C(C1CCOC1)N1CCc2ncnc(C3CC3)c2CC1 (stereo not drawn) | -2.62% |
| Cc1ccc(CN2CCC(c3cnccn3)CC2)s1 | -0.64% |
| CCC/C=C/c1ccc(CN2CCCC2)cn1 | -16.1% |
| O=C(CCOc1ccccc1F)N1CCCC1Cn1cccn1 (stereo not drawn) | -3.71% |
| NC(=O)CC1CCN(C(=O)NCC2(c3ccccc3F)CC2)CC1 | 35.2% |
| Cc1ncc(CN2CCOC(c3ccc(-c4cnn(C)c4)cn3)C2)s1 (stereo not drawn) | -23% |
| Cn1ncnc1CNC(=O)N(CCCO)C1CCc2ccccc21 (stereo not drawn) | -5.95% |
| Cc1cc(CN2CCOC(Cn3nc(C)cc3C)C2)on1 (stereo not drawn) | -5.81% |
| CNC(=O)CC1CCN(C(=O)Nc2ccc(-c3cc[nH]n3)cc2)CC1 | 6.8% |
| COc1ccc(CNCc2ccnc(N3CCOCC3)c2)c(OC)c1 | -8.92% |
| Cc1ccc(F)c(N2CCCC(NS(=O)(=O)CCCF)C2=O)c1 (stereo not drawn) | -3.14% |
| CC(=O)N1CCC(N[C@@H]2CO[C@H](CNC(=O)c3cccs3)[C@H]2O)CC1 | 1.96% |
| O=C(c1ccc(N2CCCC2)nc1)N1CCCC(n2cncn2)C1 (stereo not drawn) | -5.22% |
| Cc1cnc(CN(C)Cc2cccc(OC(F)(F)F)c2)cn1 | 2.4% |
| CCS(=O)(=O)N1CCOC2(CCCN(c3ncc(F)cn3)C2)C1 (stereo not drawn) | 5.86% |
| COCc1cccc(NC(C)C(=O)N(C)Cc2cccc(F)c2)c1 (stereo not drawn) | 12.2% |
| CS(=O)(=O)NCc1cc(=O)n2c(n1)CN(Cc1ccco1)CCC2 | 7.25% |
